Compound activity from PubChem.
Apaf-1 inh: blocks human Apaf-1 apoptosome activity; O14727; reconstituted apoptosome caspase-3 activity, DEVD-Rh110 fluorescence; inhibition, % at 20 µM; 0.71% of 330,000 active; AID 489030; active means inhibition of at least 40% at 20 µM;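 further: plate controls were DMSO wells for no effect and DEVD-CHO caspase inhibitor wells for full effect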
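Material: reconstituted apoptosome with Apaf-1, cytochrome c, caspase-9, procaspase-3, dATP; medium: pH 7.5 Hepes buffer with CHAPS, BSA, DTT; also added: cytochrome c and DEVD-Rh110 substrate; timing: 30 min plus 50 min, RT; signal: Rh110 fluorescence intensity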
PAD4 FP inh: PAD4 (human) enzyme inhibition. Q9UM07. recombinant PAD4, RCA probe fluorescence polarization. inhibition, % at 6.36 µM. 0.41% of 330,000 active. AID 485272;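 active means percent inhibition above a cutoff equal to the mean of all tested compounds plus 3 SD, cut at about 15% in these data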;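 further: 0% = PAD4 with RCA probe and DMSO and 100% = probe without PAD4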
UBC13 polyUb: human UBC13 polyubiquitination inhibition | P61088 | UBC13 polyubiquitin chain formation, TR-FRET | inhibition, % at 20 µM | 0.47% of 330,000 active | AID 485273; in the data active means inhibition above about 45%, passing the limit was not always enough
Target sequence (P61088 whole entry, looked up): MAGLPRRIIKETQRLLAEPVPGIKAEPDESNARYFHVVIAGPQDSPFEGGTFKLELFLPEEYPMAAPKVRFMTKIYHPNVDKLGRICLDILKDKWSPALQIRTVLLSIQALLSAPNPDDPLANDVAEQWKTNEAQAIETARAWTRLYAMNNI
Rin1 Abl inh: blocks binding of human Rin1 to Abl; 0.4% of 360,000 active; P00519+Q13671; inhibition, % at 7.35 µM; TR-FRET Rin1/Abl binding, biochemical; in the data active means inhibition above about 5%, passing the limit was not always enough
GSTO1 inh: counter-screen for RBBP9 inhibitors: inhibitors of human GSTO1. recombinant GSTO1, activity-based probe fluorescence polarization. inhibition, % at 5.96 µM. P78417. 1.1% of 300,000 active;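 active means inhibition above the campaign mean inhibition plus 3 SD, cut at about 35% in these data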;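 further: 0% = GSTO1-1 with DMSO and 100% = wells lacking GSTO1-1 enzyme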
Target sequence (P78417 whole entry, looked up): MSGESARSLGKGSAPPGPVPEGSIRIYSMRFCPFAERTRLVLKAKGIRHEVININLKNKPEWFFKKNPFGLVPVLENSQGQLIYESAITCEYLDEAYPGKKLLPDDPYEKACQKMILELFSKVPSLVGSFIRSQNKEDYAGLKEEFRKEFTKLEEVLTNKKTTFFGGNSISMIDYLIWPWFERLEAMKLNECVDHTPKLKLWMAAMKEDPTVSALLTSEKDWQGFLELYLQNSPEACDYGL
UBC9 SUMO inh: inhibitors of human SUMOylation (UBC9); P63279; HTRF SUMOylation assay, SAE1/SAE2 + UBC9, in vitro; inhibition, % at 35 µM; 0.36% of 290,000 active; in the data active means inhibition above about 50%, passing the limit was not always enough
Target sequence (P63279 whole entry, looked up): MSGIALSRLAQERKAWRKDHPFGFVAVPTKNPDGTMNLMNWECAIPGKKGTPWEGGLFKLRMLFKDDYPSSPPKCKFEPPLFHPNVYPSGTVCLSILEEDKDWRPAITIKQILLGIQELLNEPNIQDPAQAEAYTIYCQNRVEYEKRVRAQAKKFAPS
An asterisk follows results filed as active; . = not tested or not shown. Most compounds without a hit are left out; they make up all but 2.2% or so of the library.

SMILES | Apaf-1 inh | PAD4 FP inh | UBC13 polyUb | Rin1 Abl inh | GSTO1 inh | UBC9 SUMO inh
Cc1ccc2oc(-c3ccc(C)c(NC(=O)Cc4cccs4)c3)nc2c1 | 14 | 1 | 1 | -4 | 3 | 56*
COc1ccc(N(C(=O)c2snc(C(N)=O)c2N)C(C(=O)NC2CCCC2)c2ccc(OC)c(OC)c2)cc1 (centres undefined) | 11 | 0 | 37 | 0 | -6 | 3
O=C(Nc1cccc(F)c1)C1CCCN(C(=O)c2ccc(Cl)cc2)C1 (centres undefined) | -4 | 0 | 10 | 3 | . | .
CC(=O)c1cc(C(=O)N2CCCC(C(=O)c3ccc(Cl)cc3)C2)cs1 (centres undefined) | 16 | -8 | -6 | 2 | -1 | 9
Cc1ccc(COc2ccc(/C=N/O)cc2)cc1 | 5 | 0 | 9 | -4 | -2 | -18
CC1CCN(C(=O)CSc2nnc(CNC(=O)c3ccc(F)cc3)o2)CC1 | -7 | 3 | -9 | -1 | 7 | 14
C/C(CCC(=O)O)=N/Nc1ccc([N+](=O)[O-])cc1[N+](=O)[O-] | 9 | -10 | -34 | -4 | 38* | 8
CC1CCN(Cc2cc(=O)oc3cc(O)c(Cl)cc23)CC1 | 5 | -1 | 11 | 2 | 8 | 55*
COc1cccc(NC(=O)C2CCC(CNS(=O)(=O)c3ccc4c(c3)CC(C)N4C(C)=O)CC2)c1 (centres undefined) | 1 | 4 | 0 | 2 | 35* | 2
NCCN1CCN(CC(=O)N2c3ccccc3C(=O)Nc3cccnc32)CC1 | -1 | -5 | 3 | 0 | 3 | .
N#CCOc1ccc2oc(-c3ccco3)cc(=O)c2c1 | -21 | -4 | 18 | . | -11 | 52*
CCOc1ccc(CN(C)C(=O)c2cc(S(=O)(=O)N3CCCC3)ccc2C)cc1 | 2 | -3 | -3 | 3 | . | .
COC/C=C/C1=CC2=CC(=O)C(C)(OC(=O)c3cnc4ccccc4n3)C(=O)C2=CN1c1ccc(CO)cc1 (centres undefined) | 0 | 7 | -24 | . | 37* | 58*
CCCc1cc(C(=O)OCC(=O)N(CCC)c2c(N)n(Cc3ccccc3)c(=O)[nH]c2=O)sc1C | 2 | 2 | -3 | 1 | 6 | .
N/C(=N/OC(=O)c1ccc(Cl)cc1)c1ncc([N+](=O)[O-])s1 | 8 | 6 | -7 | 1 | 13 | 13
CCC(=O)Nc1cc(ON=C(C)C)cc([N+](=O)[O-])c1 | . | -2 | . | 0 | -3 | -6
COc1ccc(N(C)C(=O)Nc2ccc3nsnc3c2)cc1 | . | . | . | -1 | . | 103
O=C1C(Cl)=C(N2CCCC2)C(=O)N1c1ccc(F)cc1 | -8 | 3 | 1 | -1 | 35* | 17
COc1cccc(-c2cnc(C(O)c3cc(F)cc(Cl)c3)[nH]2)c1 (centres undefined) | . | . | . | 2 | . | .
CC1=CC(=O)c2c(O)ccc(O)c2C1=O | . | 23* | . | . | 69* | 90*
Oc1cc2c(c(Cl)c1O)CCNCC2c1ccccc1 (centres undefined) | 12 | 2 | -7 | 8 | 12 | .
CCOC(=O)c1c(C)n(C)c2ccc(OCC(O)CNC(CC)CO)cc12 (centres undefined) | 1 | -8 | 10 | -1 | 2 | -30
CCOC(=O)N1CCN(C(=O)Cc2ccccc2[N+](=O)[O-])CC1 | -3 | -6 | -3 | 5 | 18 | 12
CC(C)c1ccc(NS(=O)(=O)c2ccc(-n3cccn3)cc2)cc1 | 22 | 1 | 1 | 2 | 35* | 7
COc1ccc(N2Cc3ccc(C(=O)N/N=C\c4ccc(O)cc4O)cc3C2)cc1 | 10 | -8 | 20 | . | -20 | 66*
SMILES | Apaf-1 inh | PAD4 FP inh | UBC13 polyUb | Rin1 Abl inh | GSTO1 inh | UBC9 SUMO inh
O=C(Nc1nc(-c2ccco2)c(-c2ccco2)s1)C1CC(=O)N(c2ccc3c(c2)OCCO3)C1 (centres undefined) | 18 | -5 | 9 | 1 | 1 | 83*
COc1cc2c(cc1/C=C/C(=O)O)OC(C)C2 (centres undefined) | -4 | -5 | 13 | 0 | 4 | 55*
COc1cc(OC)cc(C(=O)NC(=S)Nc2cccnc2)c1 | -5 | 2 | 4 | 1 | 2 | 13
CC(CN1CC(=O)NC(=O)C1)N1CC(=O)NC(=O)C1 (centres undefined) | . | . | . | 3 | . | .
C#CCOCCOCCOCCNc1nc(N2CCN(C(=O)[C@H](Cc3ccc(O)cc3)n3cc([C@@H](N)C(C)CC)nn3)CC2)nc(N2CCN(C(=O)[C@H](Cc3cc4ccccc4[nH]3)n3cc([C@@H](N)Cc4ccc(O)cc4)nn3)CC2)n1 (some centres undefined) | 56* | 1 | 78* | . | 9 | -23
O=C(COC(=O)COc1ccc(Cl)cc1Cl)Nc1cccnc1Cl | 7 | 6 | -4 | -2 | 35* | -10
CC1(OC(=O)c2cnc3ccccc3n2)C(=O)C=C2C=C(C3CC3)OC=C2C1=O (centres undefined) | -2 | 38* | -71 | . | 43* | .
CN(C)C1=NC[C@H](Cc2ccccc2)N1CC1CCC(C(C)(C)C)CC1 (some centres undefined) | 15 | -4 | 26 | 3 | 1 | -6
CCOC(=O)c1c(NC(=O)c2cccs2)sc(C(=O)N(C)C)c1C | -12 | 8 | 8 | -2 | 0 | 11
Cc1ccc(N=Cc2cc3c(cc2[N+](=O)[O-])OCO3)cc1[N+](=O)[O-] | 40 | -12 | -30 | 1 | 36* | .
COc1cccc(C(=O)NNS(=O)(=O)c2ccccc2)c1 | . | . | . | -3 | . | .
[N-]=[N+]=NCCN1CCN(CCc2ccccc2)CCC1=O | 3 | -8 | -5 | 3 | 9 | -4
CC(C)CC1Nc2ncnc(N3CCCCC3)c2N(Cc2ccc(Br)cc2)C1=O (centres undefined) | 9 | 2 | 4 | 2 | -1 | .
O=C(Nc1ccc[n+](CC(=O)c2cccc3ccccc23)c1)c1ccccc1 | 14 | -3 | 23 | -3 | 1 | 0
Cc1ccccc1-c1cc2nc(NCc3ccccc3)n(C)c(=O)c2s1 | . | . | . | -7 | . | .
C=CCn1c(N)c(C(=O)Nc2cccc(C)c2)c2nc3ccccc3nc21 | 48* | -6 | 8 | 5 | 17 | 97
COc1ccc2[nH]c3c(=O)n(CCCC(=O)NC4CCC(C)CC4)c(=S)[nH]c3c2c1 (centres undefined) | -2 | -3 | -17 | -1 | 1 | .
C/C(N)=N\S(=O)(=O)c1ccc(Cl)cc1 | -20 | -2 | 4 | 2 | 36* | 0
Cn1c(-c2cc3ccc(OC(=O)C(C)(C)C)cc3oc2=O)nc2ccccc21 | 18 | 6 | 10 | -5 | 1 | 24
Oc1ccc(NCc2ccc(OCc3ccccc3)cc2)cc1 | . | . | . | -1 | . | 62
CCC(=O)N(C)C[C@H]1Oc2cc(-c3cccnc3)ccc2S(=O)(=O)N([C@H](C)CO)C[C@H]1C | . | . | . | -2 | . | .
CC(=O)C1=C(c2ccccc2)NC(=S)NC1c1cc(Cl)c(OC(C)C)c(Cl)c1 (centres undefined) | 31 | -6 | -17 | -5 | -10 | -5
COc1ccc(NC(=O)COC(=O)c2ccc(S(=O)(=O)N(C)c3ccccc3OC)cc2)c(OC)c1 | . | . | . | . | . | 6
Cc1ccc(N2C(=O)CS/C2=C(\C(Cl)=C(Cl)Cl)[N+](=O)[O-])cc1 | -12 | -20 | -29 | -1 | 54* | 7
CCOC(=O)Cc1ccc(Nc2nc(NCc3ccccc3)nc3ccsc23)cc1 | . | . | . | -3 | . | .
O=C(c1cccs1)N1N=C(c2ccccc2)CC1c1ccccc1O (centres undefined) | 23 | 9 | 0 | 1 | -13 | 66*
ClCC1=Nc2cccc3cccc(c23)N1 | -25 | 2 | -8 | . | 55* | 11
O=C1C2C3C=CC(CC3)C2C(=O)N1c1cccc(Br)c1 (centres undefined) | 13 | -4 | 0 | -4 | 4 | 11
NC(=S)N/N=C/c1cccc(O)c1O | 10 | 0 | 4 | 0 | 84* | 17
